Numbered stars: 1 amine (or outer) side, 2 acyl side, 3 side chain; on linkers, the order of the positions; unused ones are H or OH. Bridge positions count the residues as written; N and C are the ends. Square brackets hold non-standard residues; d marks the D form. Peptide text beside a SMILES is read from it. Trimesoyl = O=C(c1cc(C(=O)[*:2])cc(C(=O)[*:3])c1)[*:1]; Phe(4-F) = N[C@@H](Cc1ccc(F)cc1)C(=O)O; 2Nal = N[C@@H](Cc1ccc2ccccc2c1)C(=O)O; d2Nal = N[C@H](Cc1ccc2ccccc2c1)C(=O)O; X1 = CCCCCCC[C@H](N[*:1])C(=O)[*:2]; Phg = N[C@H](C(=O)O)c1ccccc1; dNle = CCCC[C@@H](N)C(=O)O; Nle = CCCC[C@H](N)C(=O)O; Orn = NCCC[C@H](N)C(=O)O; Dap = NC[C@H](N)C(=O)O; X2 = C(C[*:1])C[*:2]; βAla = NCCC(=O)O
Tests used:
[1] = Drug localization in cytosol of human HeLa cells assessed as mean fluorescence intensity at 5 uM incubated for 2 hrs by flow cytometry relative to relative to extracellular concentration; assay type: ADME, subcellular
NCI-H358 [2] = assay: Antiproliferative activity against human NCI-H358 cells incubated for 96 hrs by MTT assay; assay type: functional, cell-based; settings: Homo sapiens, NCI-H358, 96 h; read-out: EC50
Outline: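 H358 cells at 5,000/well, grown overnight, treated with serially diluted peptide (0–40 μM) in 10% FBS medium for 96 h at 37 °C. MTT added for 4 h, formazan solubilized overnight in SDS-HCl, absorbance read at 570 nm.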

NCI-H358 [3] = assay: Antiproliferative activity against human NCI-H358 cells incubated for 96 hrs by Celltiter-Glo assay; assay type: functional, cell-based; settings: Homo sapiens, NCI-H358, 96 h; read-out: EC50
GTPase KRas [4] = target: T1, GTPase KRas (Homo sapiens, UniProt P01116, G12V); assay: biochemical
T1 sequence (P01116 whole entry G12V): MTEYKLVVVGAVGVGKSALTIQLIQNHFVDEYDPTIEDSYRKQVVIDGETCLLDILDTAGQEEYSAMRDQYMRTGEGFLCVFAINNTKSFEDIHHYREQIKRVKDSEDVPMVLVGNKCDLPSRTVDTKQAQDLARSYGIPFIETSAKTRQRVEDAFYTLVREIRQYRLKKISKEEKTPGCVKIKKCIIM

GTPase KRas [5] = target: GTPase KRas (Homo sapiens, UniProt P01116, G12D); assay: Binding affinity to recombinant human KRAS G12D mutant incubated for 0.5 hrs by ELISA
GTPase KRas (Homo sapiens, UniProt P01116, G12D), sequence (P01116 whole entry G12D): as the sequence (P01116 whole entry G12V) above, with V12D counted along it

PANC-1 = assay: Antitumor activity against human PANC-1 cells xenografted in BALB/c mouse assessed as inhibition of cell growth at 40 mg/kg, iv administered once every 2 days for 4 weeks; assay type: functional; settings: PANC-1, iv, 672 h, read-out: GI
NCI-H1299 [6] = assay: Induction of apoptosis in human NCI-H1299 cells by MTT assay; assay type: functional, cell-based
GTPase KRas [7] = target: T1, GTPase KRas; assay: Inhibition of GPPNP bound KRAS G12V mutant (unknown origin) assessed as reduction in KRAS/GST-fused Raf RBD interaction incubated for 2 hrs by HTRF assay
NCI-H1299 [8] = assay: Induction of apoptosis in human NCI-H1299 cells incubated for 24 hrs by MTT assay; assay type: functional, cell-based; settings: NCI-H1299, 24 h

Compound: C[C@@H]1NC(=O)[C@@H](Cc2ccccc2)NC(=O)[C@@H]2CCCCNC(=O)c3cc(cc(c3)C(=O)N[C@H](Cc3ccc4ccccc4c3)C(=O)N[C@@H](CO)C(=O)N[C@@H](CCC(N)=O)C(=O)N[C@H](Cc3ccc4ccccc4c3)C(=O)N[C@@H](c3ccccc3)C(=O)N2)C(=O)NC[C@@H](C(=O)N[C@@H](CCCN)C(=O)N[C@H](CCCNC(=N)N)C(=O)N[C@@H](Cc2ccc(F)cc2)C(=O)N[C@H](C)C(=O)N[C@@H](CCCCN)C(N)=O)NC(=O)[C@H](CCCNC(=N)N)NC(=O)[C@@H](CCCNC(=N)N)NC1=O ([d2Nal]SQ[d2Nal][Phg]K[dF]A[dR]R[Dap][Orn][dR][Phe(4-F)][dA]K-NH2; linker N-6-11 via Trimesoyl)
- Drug uptake [1]: Active

Compound: N=C(N)NCCC[C@@H]1NC(=O)[C@H](Cc2ccc3ccccc3c2)NC(=O)[C@@H](Cc2ccccc2)NC(=O)[C@H](Cc2ccccc2)NC(=O)[C@H](CCC(N)=O)NC(=O)[C@@H](CCCNC(=N)N)NC(=O)[C@H](CCCNC(=N)N)NC(=O)[C@@H](CCCNC(=N)N)NC1=O (cyclo([2Nal]R[dR]R[dR]QF[dF]))
- Drug uptake [1]: 120%

Compound: C[C@@H]1NC(=O)[C@@H](Cc2ccccc2)NC(=O)[C@@H]2CCCCNC(=O)c3cc(cc(c3)C(=O)N[C@H](Cc3ccc4ccccc4c3)C(=O)N[C@@H](CO)C(=O)N[C@@H](CCC(N)=O)C(=O)N[C@H](Cc3ccc4ccccc4c3)C(=O)N[C@@H](c3ccccc3)C(=O)N2)C(=O)NC[C@@H](C(=O)NCCC(=O)NCCC(=O)NC(CCCCN)C(N)=O)NC(=O)[C@H](CCCNC(=N)N)NC(=O)[C@@H](CCCNC(=N)N)NC1=O (some centres not stated)
- EC50 (NCI-H358 [2]): 29 µM
- EC50 (NCI-H358 [3]): 22 µM
- Drug uptake [1]: Active
- Kd (GTPase KRas [4]): 0.14 µM

Compound: CCCCCCC[C@@H]1NC(=O)[C@@H]2CSCCCSC[C@H](NC(=O)[C@H](Cc3c[nH]c4ccccc34)NC(=O)[C@@H]3CCCN3C(=O)[C@H](CC(=O)O)NC(=O)[C@H](Cc3ccc(F)cc3)NC(=O)[C@H](CO)NC1=O)C(=O)NCCC(=O)N1CCC[C@H]1C(=O)N[C@@H](CCCC)C(=O)N2 (cyclo(C[X1]S[Phe(4-F)]DPWC[βAla]P[Nle]); linker 1-8 via X2)
- Kd (GTPase KRas [5]): 0.022 µM
- inhibition in vivo at 40 mg/kg (PANC-1): 65%

Compound: CCCC[C@H]1NC(=O)[C@H](Cc2ccc(F)cc2)NC(=O)[C@H](CCCNC(=N)N)NC(=O)[C@@H](Cc2ccc3ccccc3c2)NC(=O)[C@H](CCCNC(=N)N)NC(=O)[C@H](CCCNC(=N)N)NC(=O)[C@H](CCCNC(=N)N)NC(=O)[C@@H](C)NC(=O)[C@H]([C@@H](C)O)NC(=O)[C@H](Cc2c[nH]c3ccccc23)NC(=O)[C@H](CCC(N)=O)NC1=O (cyclo(WT[dA]RRR[d2Nal]R[Phe(4-F)][dNle]Q))
- EC50 (NCI-H1299 [6]): 3 µM

Compound: CC[C@@H](C)[C@@H]1NC(=O)[C@H](Cc2cn(CCc3c(C)[nH]c4cc(Cl)cc(Cl)c34)nn2)NC(=O)[C@@H](CC(N)=O)NC(=O)[C@H](CCCNC(=N)N)NC(=O)[C@H](Cc2ccccc2)NC(=O)[C@@H](CC(C)C)NC(=O)[C@@H](C)NC(=O)c2cc3cc(c2)C(=O)NC[C@@H](C(N)=O)NC(=O)[C@H](CCCNC(=N)N)NC(=O)[C@H](CCCNC(=N)N)NC(=O)[C@H](CCCNC(=N)N)NC(=O)[C@H](CCCNC(=N)N)NC(=O)[C@H](Cc2ccc4ccccc4c2)NC(=O)[C@H](Cc2ccccc2)NC(=O)C(CCCCNC3=O)NC(=O)[C@H](CC(=O)O)NC1=O (some centres not stated)
- IC50 (GTPase KRas [7]): 3.4 µM
- EC50 (NCI-H1299 [8]): 8 µM

Compound: C[C@H](NC(=O)[C@@H]1CNC(=O)c2cc3cc(c2)C(=O)N[C@H](Cc2ccc4ccccc4c2)C(=O)N[C@@H](CO)C(=O)N[C@@H](CCC(N)=O)C(=O)N[C@H](Cc2ccc4ccccc4c2)C(=O)N[C@@H](c2ccccc2)C(=O)N[C@@H](CCCCNC3=O)C(=O)N[C@H](Cc2ccccc2)C(=O)N[C@@H](C)C(=O)N[C@H](CCCNC(=N)N)C(=O)N[C@@H](CCCNC(=N)N)C(=O)N1)C(=O)N[C@H](CCCNC(=N)N)C(=O)N[C@H](Cc1ccccc1)C(=O)N[C@@H](Cc1ccc(F)cc1)C(N)=O
- EC50 (NCI-H358 [2]): 19 µM
